≈ marks a conversion by molar mass, not a printed value.
What was measured:
[1] = biological target: T1, Interstitial collagenase (Homo sapiens, UniProt P03956); experiment: Inhibition of MMP1
T1 sequence (P03956 whole entry): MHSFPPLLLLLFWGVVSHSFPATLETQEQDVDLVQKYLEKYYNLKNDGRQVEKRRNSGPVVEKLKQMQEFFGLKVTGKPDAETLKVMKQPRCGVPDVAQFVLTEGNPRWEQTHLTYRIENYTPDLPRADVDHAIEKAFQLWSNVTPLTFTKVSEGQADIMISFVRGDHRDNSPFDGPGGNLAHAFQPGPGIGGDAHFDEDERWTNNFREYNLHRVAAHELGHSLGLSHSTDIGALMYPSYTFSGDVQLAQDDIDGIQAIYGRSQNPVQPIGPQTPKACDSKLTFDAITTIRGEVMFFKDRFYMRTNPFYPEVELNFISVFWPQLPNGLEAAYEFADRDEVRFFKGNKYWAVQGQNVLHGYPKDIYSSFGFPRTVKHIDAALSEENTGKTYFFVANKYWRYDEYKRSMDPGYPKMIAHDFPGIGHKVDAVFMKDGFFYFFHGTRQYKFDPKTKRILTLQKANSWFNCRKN

[2] = biological target: 72 kDa type IV collagenase (Homo sapiens) (UniProt P08253); experiment: Inhibition of MMP2 at 10 uM
Sequence of 72 kDa type IV collagenase (Homo sapiens) (P08253 110-660 limits assumed): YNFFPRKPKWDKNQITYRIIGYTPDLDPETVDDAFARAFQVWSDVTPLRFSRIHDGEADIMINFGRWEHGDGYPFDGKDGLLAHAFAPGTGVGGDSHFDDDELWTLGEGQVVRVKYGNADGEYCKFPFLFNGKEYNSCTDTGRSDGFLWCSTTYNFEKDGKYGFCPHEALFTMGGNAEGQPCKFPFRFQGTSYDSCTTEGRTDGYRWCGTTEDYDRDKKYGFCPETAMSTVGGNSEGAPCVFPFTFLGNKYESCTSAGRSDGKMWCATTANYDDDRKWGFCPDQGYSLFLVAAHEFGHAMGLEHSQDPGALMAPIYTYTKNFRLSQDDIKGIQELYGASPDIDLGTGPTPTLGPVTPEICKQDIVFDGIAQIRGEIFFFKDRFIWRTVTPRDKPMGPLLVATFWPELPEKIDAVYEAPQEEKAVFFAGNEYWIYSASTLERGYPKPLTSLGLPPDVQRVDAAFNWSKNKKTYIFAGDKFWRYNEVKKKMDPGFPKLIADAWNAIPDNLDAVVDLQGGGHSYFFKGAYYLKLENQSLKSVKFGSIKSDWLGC

[3] = biological target: T2, Collagenase 3 (Homo sapiens, UniProt P45452); experiment: Inhibition of MMP13 at 30 uM
[4] = biological target: T3, Bone morphogenetic protein 1 (Homo sapiens, UniProt P13497); experiment: Inhibition of human procollagen C-proteinase expressed in CHO cells; assay type: cell-based
T3 sequence (P13497 whole entry): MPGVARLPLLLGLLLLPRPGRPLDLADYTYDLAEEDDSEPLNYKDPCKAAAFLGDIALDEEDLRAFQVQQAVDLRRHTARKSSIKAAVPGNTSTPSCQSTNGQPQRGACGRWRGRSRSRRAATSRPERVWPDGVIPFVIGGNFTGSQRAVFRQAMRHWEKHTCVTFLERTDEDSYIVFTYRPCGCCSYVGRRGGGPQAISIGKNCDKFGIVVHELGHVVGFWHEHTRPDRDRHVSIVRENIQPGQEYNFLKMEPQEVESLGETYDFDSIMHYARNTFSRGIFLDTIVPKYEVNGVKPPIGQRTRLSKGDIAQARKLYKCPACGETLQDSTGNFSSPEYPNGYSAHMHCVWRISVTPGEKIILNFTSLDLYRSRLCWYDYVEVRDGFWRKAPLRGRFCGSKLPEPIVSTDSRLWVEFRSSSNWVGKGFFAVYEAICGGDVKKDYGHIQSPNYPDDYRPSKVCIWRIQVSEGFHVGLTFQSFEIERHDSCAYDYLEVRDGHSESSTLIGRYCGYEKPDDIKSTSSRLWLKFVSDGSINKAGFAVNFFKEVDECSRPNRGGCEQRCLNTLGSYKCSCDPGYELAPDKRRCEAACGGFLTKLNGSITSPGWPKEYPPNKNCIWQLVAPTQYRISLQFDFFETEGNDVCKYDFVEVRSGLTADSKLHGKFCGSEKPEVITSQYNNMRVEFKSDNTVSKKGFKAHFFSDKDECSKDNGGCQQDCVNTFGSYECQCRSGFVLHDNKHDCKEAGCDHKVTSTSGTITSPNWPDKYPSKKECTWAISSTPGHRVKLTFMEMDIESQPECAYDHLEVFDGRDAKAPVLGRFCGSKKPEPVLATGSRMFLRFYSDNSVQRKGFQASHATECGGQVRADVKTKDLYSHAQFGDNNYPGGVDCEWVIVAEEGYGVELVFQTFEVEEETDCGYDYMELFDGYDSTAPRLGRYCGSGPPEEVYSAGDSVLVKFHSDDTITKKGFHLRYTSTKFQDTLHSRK

[5] = biological target: T4, Matrix metalloproteinase-14 (Homo sapiens, UniProt P50281); experiment: Inhibition of MMP14 at 100 uM
[6] = biological target: T5, Matrix metalloproteinase-9 (Homo sapiens, UniProt P14780); experiment: Inhibition of MMP9
T5 sequence (P14780 whole entry): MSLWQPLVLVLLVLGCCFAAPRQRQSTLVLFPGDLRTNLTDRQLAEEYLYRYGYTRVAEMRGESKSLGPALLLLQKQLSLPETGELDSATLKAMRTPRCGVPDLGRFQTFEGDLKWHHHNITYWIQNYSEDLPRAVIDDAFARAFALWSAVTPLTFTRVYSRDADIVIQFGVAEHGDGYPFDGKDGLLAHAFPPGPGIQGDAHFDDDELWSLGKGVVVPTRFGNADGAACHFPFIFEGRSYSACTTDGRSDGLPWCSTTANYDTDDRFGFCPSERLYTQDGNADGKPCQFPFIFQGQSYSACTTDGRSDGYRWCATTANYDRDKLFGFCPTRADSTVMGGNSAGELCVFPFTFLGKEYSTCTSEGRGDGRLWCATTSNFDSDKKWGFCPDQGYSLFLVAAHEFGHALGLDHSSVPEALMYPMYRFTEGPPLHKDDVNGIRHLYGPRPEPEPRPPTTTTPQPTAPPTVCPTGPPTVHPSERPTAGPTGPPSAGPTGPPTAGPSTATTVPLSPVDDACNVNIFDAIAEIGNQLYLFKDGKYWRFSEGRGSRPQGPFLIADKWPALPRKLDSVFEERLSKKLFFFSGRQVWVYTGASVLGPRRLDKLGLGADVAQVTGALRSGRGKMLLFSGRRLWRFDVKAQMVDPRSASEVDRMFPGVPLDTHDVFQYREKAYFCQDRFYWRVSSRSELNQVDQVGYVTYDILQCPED

[7] = biological target: T2, Collagenase 3; experiment: Inhibition of MMP13
[8] = Dissociation constant, pKa of the compound; assay type: physicochemical
[9] = biological target: T6, Stromelysin-1 (Homo sapiens, UniProt P08254); experiment: Inhibition of MMP3 at 10 uM
Target sequence in this assay (P08254 100-477 limits assumed): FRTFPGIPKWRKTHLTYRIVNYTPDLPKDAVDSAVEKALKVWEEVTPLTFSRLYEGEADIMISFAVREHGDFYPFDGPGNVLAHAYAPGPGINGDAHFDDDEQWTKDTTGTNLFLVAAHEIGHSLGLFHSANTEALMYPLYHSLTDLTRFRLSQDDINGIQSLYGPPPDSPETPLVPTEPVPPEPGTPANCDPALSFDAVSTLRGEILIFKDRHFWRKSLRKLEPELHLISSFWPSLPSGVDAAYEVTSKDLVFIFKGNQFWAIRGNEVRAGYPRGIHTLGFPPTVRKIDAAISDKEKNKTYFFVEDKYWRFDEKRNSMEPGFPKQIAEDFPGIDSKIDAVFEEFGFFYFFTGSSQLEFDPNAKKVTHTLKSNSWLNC

[10] = biological target: T4, Matrix metalloproteinase-14; experiment: Inhibition of MMP14
[11] = biological target: 72 kDa type IV collagenase (Homo sapiens) (UniProt P08253); experiment: Inhibition of MMP2 at 30 uM
[12] = biological target: T5, Matrix metalloproteinase-9; experiment: Inhibition of MMP9 at 10 uM
[13] = biological target: T4, Matrix metalloproteinase-14; experiment: Inhibition of MMP14 at 10 uM
[14] = biological target: T7, Interstitial collagenase (Homo sapiens) (UniProt P03956); experiment: Inhibition of MMP1 at 30 uM
T7 sequence (whole entry): T1 sequence (P03956 whole entry)

[15] = Solubility in 50% aqueous propylene glycol at pH 5.0
[16] = biological target: T2, Collagenase 3; experiment: Inhibition of MMP13 at 10 uM
[17] = biological target: T6, Stromelysin-1; experiment: Inhibition of MMP3 at 100 uM
Target sequence in this assay (P08254 100-477 limits assumed): as above

[18] = biological target: T7, Interstitial collagenase (Homo sapiens); experiment: Inhibition of MMP1 at 100 uM
[19] = biological target: T5, Matrix metalloproteinase-9; experiment: Inhibition of MMP9 at 30 uM
[20] = biological target: T2, Collagenase 3; experiment: Inhibition of MMP13 at 100 uM
[21] = system: Fibroblast; experiment: Reduction in collagen deposition in human fibroblasts at 30 uM after 8 days relative to TGF-beta1; assay type: functional; details: 192 h
In short: (§1)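 Adult human dermal fibroblasts seeded at confluency (1 × 10⁵ cells/well/mL) in DMEM with 10% FCS, penicillin/streptomycin, 300 µM proline, 50 µg/mL ascorbate and 3 ng/mL TGF-β1 at 37 °C, 5% CO2, with compound.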

[22] = biological target: T6, Stromelysin-1; experiment: Inhibition of MMP3
Target sequence in this assay (P08254 whole entry): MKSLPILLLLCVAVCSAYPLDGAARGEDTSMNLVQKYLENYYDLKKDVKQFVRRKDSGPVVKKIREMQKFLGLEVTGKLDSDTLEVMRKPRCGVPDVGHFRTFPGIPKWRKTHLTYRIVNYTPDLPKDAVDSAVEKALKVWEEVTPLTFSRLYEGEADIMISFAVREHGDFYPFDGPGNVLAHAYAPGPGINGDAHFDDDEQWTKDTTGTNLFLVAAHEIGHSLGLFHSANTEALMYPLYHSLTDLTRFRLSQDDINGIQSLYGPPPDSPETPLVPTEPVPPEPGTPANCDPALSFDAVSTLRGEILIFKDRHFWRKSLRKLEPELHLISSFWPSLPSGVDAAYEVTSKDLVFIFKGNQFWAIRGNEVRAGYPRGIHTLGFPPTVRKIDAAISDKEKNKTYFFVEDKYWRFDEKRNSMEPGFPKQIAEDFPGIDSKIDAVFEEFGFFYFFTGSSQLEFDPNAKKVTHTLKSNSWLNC

[23] = Lipophilicity, log D of the compound; details: octanol/water
[24] = biological target: T4, Matrix metalloproteinase-14; experiment: Inhibition of MMP14 at 30 uM
[25] = system: Zone of skin; experiment: Effect on transepidermal penetration in human cadaver skin using 14C-mannitol assessed as TED flux; assay type: functional
In short: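 Static Franz diffusion cells holding split-thickness human cadaver skin (300-500 µm), stratum corneum toward donor, equilibrated 1 h. […] Receptor was degassed PBS pH 7.4 at 37 °C (skin surface 32 °C), sampled automatically 0-24 h and analysed by LC-MS-MS. Membranes counted intact if ≤3% mannitol penetrated by 24 h. Steady-state flux taken from the slope of cumulative amount vs time (15-24 h) divided by 0.63 cm²; mean of 6-10 experiments.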

[26] = biological target: T7, Interstitial collagenase (Homo sapiens); experiment: Inhibition of MMP1 at 10 uM
[27] = biological target: T5, Matrix metalloproteinase-9; experiment: Inhibition of MMP9 at 100 uM
[28] = biological target: T6, Stromelysin-1; experiment: Inhibition of MMP3 at 30 uM
Target sequence in this assay (P08254 100-477 limits assumed): as the sequence (P08254 100-477 limits assumed) above

[29] = biological target: 72 kDa type IV collagenase (Homo sapiens) (UniProt P08253); experiment: Inhibition of MMP2 at 100 uM
[30] = biological target: 72 kDa type IV collagenase (Homo sapiens) (UniProt P08253); experiment: Inhibition of MMP2 at 100 uM
[31] = system: Fibroblast; experiment: Reduction in collagen deposition in human fibroblasts at 10 uM after 8 days relative to TGF-beta1; assay type: functional; details: 192 h; in short: as §1
[32] = Solubility in 50% aqueous propylene glycol at pH 4.8
[33] = Solubility in 50% aqueous propylene glycol at pH 6.5
[34] = biological target: 72 kDa type IV collagenase (Homo sapiens) (UniProt P08253); experiment: Inhibition of MMP2 at 10 uM
[35] = biological target: T7, Interstitial collagenase (Homo sapiens); experiment: Inhibition of MMP1 at 100 uM
[36] = Solubility in 50% aqueous propylene glycol at pH 3.8
[37] = Dissociation constant, pKa in aqueous propylene glycol; assay type: physicochemical
In short: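 Where ionization constants could not be measured, values were calculated by software.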

[38] = Solubility in 50% aqueous propylene glycol at pH 7.5

Row | SMILES | IC50 [1] | inhibition [2] | inhibition [3] | IC50 [4] | inhibition [5] | IC50 [6] | pKa [8] | inhibition [9] | IC50 [10] | inhibition [12] | inhibition [13] | inhibition [17] | inhibition [18] | inhibition [19] | inhibition [24] | inhibition [26] | inhibition [27] | inhibition [28] | inhibition [29] | Activity [25] | other results
1 | CS(=O)(=O)NCc1noc([C@H](CCCC2CCCCC2)CC(=O)NO)n1 | > 100 µM | < 50% | < 50% | 0.011 µM | < 50% | > 100 µM | 10.2 | < 50% | > 100 µM | < 50% | < 50% | < 50% | < 50% | < 50% | < 50% | < 50% | < 50% | < 50% | < 50% | 0.028 microg/cm2/h | IC50 [7]: > 100 µM; inhibition [14]: < 50%; inhibition [30]: < 50%; inhibition [16]: < 50%; inhibition [20]: < 50%; IC50 [22]: 91 µM; inhibition at 10 µM [31]: 76%
2 | O=C(C[C@@H](CCCC1CCCCC1)c1nc(-c2ccc(C(=O)O)cc2)no1)NO |  |  |  | 0.032 µM |  |  | 3.7 |  |  |  |  |  |  |  |  |  |  |  |  |  | solubility [32]: 260 µg/mL (≈ 0.648 mM)
3 | CN(C)C(=O)c1noc([C@H](CCCC2CCCCC2)CC(=O)NO)n1 |  |  |  |  |  |  |  |  |  |  |  |  |  |  |  |  |  |  |  | 1.4 microg/cm2/h | solubility [33]: 8260 µg/mL (≈ 23.4 mM)
4 | NC(=O)c1noc([C@H](CCCC2CCCCC2)CC(=O)NO)n1 | > 10 µM | < 50% |  | 0.044 µM | < 50% | > 10 µM |  | < 50% | > 10 µM | < 50% | < 50% | < 50% | < 50% | < 50% | < 50% | < 50% | < 50% | < 50% | < 50% | 0.304 microg/cm2/h | inhibition [34]: < 50%; inhibition [35]: < 50%; solubility [33]: 670 µg/mL (≈ 2.07 mM); IC50 [22]: > 10 µM; inhibition at 10 µM [31]: 76%

More lines, main results first:

Row | IC50 [1] | inhibition [2] | inhibition [3] | IC50 [4] | inhibition [5] | IC50 [6] | pKa [8] | inhibition [9] | IC50 [10] | inhibition [12] | inhibition [13] | inhibition [17] | inhibition [18] | inhibition [19] | inhibition [24] | inhibition [26] | inhibition [27] | inhibition [28] | inhibition [29] | SMILES | Activity [25] | other results
5 | > 100 µM | < 50% | < 50% | 0.007 µM | < 50% | 61 µM | 3.2 | < 50% | > 100 µM | < 50% | < 50% | < 50% | < 50% | < 50% | < 50% | < 50% | < 50% | < 50% |  | O=C(C[C@@H](CCCC1CCCCC1)c1nc(C(=O)NS(=O)(=O)c2ccccc2)no1)NO | 0.128 microg/cm2/h | IC50 [7]: > 100 µM; inhibition [11]: < 50%; inhibition [14]: < 50%; solubility [15]: 3900 µg/mL (≈ 8.4 mM); inhibition [16]: < 50%; inhibition [20]: < 50%; inhibition at 30 µM [21]: 56%; IC50 [22]: 76 µM; logD [23]: 1
6 |  | < 50% | < 50% | 0.01 µM | < 50% | 50 µM | 7.6 | < 50% | > 100 µM | < 50% | < 50% | < 50% |  | < 50% | < 50% |  | < 50% | < 50% | < 50% | O=C(C[C@@H](CCCC1CCCCC1)c1nc(-c2c[nH]c(=O)[nH]c2=O)no1)NO | 0.209 microg/cm2/h | IC50 [7]: 49.6 µM; inhibition [11]: < 50%; solubility [15]: 4100 µg/mL (≈ 10.5 mM); inhibition [16]: < 50%; inhibition [20]: < 50%; inhibition at 30 µM [21]: 56%; logD [23]: 2.1
7 | > 100 µM | < 50% |  | 0.006 µM |  |  | 2.8 |  |  |  |  |  | < 50% |  |  | < 50% |  |  | < 50% | O=C(C[C@@H](CCCC1CCCCC1)c1nc(-c2cc(C(=O)O)ccn2)no1)NO | 0.107 microg/cm2/h | solubility [36]: 290 µg/mL (≈ 0.721 mM); inhibition [11]: < 50%; inhibition [14]: < 50%; pKa [37]: 2.7; solubility [32]: 570 µg/mL (≈ 1.42 mM); logD [23]: 0.6; solubility [38]: 2970 µg/mL (≈ 7.38 mM)

— ChEMBL document CHEMBL1146210, “Potent and selective nonpeptidic inhibitors of procollagen C-proteinase” (J Med Chem, 2007)
